Measurements pooled from the literature.
Each line is one published result; the experiments were not run side by side.
Target: Vascular endothelial growth factor receptor 1 (FLT1, Homo sapiens, UniProt P17948)

`O=c1nc(-c2ccccn2)sc2ccccc12` gave a remaining binding of 100% (cell-free assay, competition with immobilised ligand; 1 µM).
`O=C(c1ccc(Nc2ncc(Cl)c(-c3cc4ccccc4s3)n2)cc1)N1CCC(N2CCCC2)CC1` has a remaining binding of 6.2% (binding, competition with immobilised ligand; 1 µM).
`c1cnn2ncc(-c3ccnc(N4CCC45COC5)n3)c2c1` gave a remaining binding of 87% (binding; 1 µM).
The remaining binding of `COc1cnc(Nc2cccc(S(N)(=O)=O)c2)nc1N1CCN(c2ccccc2)CC1` is reported as 97% (binding, competition with immobilised ligand; 1 µM).
The remaining binding of `CN(C(=O)c1ccccc1)c1cc(N(C)c2ccc3c(c2)CCc2ccc(C(=O)NCCN4CCOCC4)cc2C3=O)ccc1F` is reported as 85% (cell-free assay, competition with immobilised ligand; 1 µM).
`CN(C)c1nccc(-c2cnc3ncccn23)n1` has a remaining binding of 100% (binding; 1 µM).
With `CCC(=O)N[C@H]1CC[C@@H](C(=O)N(C)c2ccc(-c3nc4ccccc4o3)cc2)C1` the remaining binding was 98% (cell-free assay, competition with immobilised ligand; 1 µM).
The remaining binding of `Cc1cnc(Nc2ccc(C(=O)N3CCC(N4CCCC4)CC3)cc2)nc1-c1cc2ccccc2s1` is reported as 4.4% (binding, competition with immobilised ligand; 1 µM).
With `O=C1CCc2cc(Nc3cc(OC4CCOCC4)c([N+](=O)[O-])cc3Cl)ccc2N1` the remaining binding was 100% (cell-free assay, competition with immobilised ligand; 1 µM).
The remaining binding of `O=C(NCC1CCOCC1)c1n[nH]cc1NC(=O)c1c(F)cccc1F` is reported as 90% (binding, competition with immobilised ligand; 1 µM).
The remaining binding of `CNC(=O)[C@@H]1CC[C@@H](n2c(-c3ccc4cnccc4c3)nc3ccc(C(=O)NCc4cccc(C(N)=O)c4)cc32)C1` is reported as 100% (binding, competition with immobilised ligand; 1 µM).
With `CN(C)c1nccc(-c2cnn3ncccc23)n1` the remaining binding was 100% (binding; 1 µM).
For `O=C(c1ccc(Nc2ncc(Cl)c(-c3ccc(Cl)s3)n2)cc1)N1CCC(N2CCCC2)CC1`, the remaining binding was 1.2% (binding, competition with immobilised ligand; 1 µM).
With `CC1=C(C#N)[C@@H](c2ccc3[nH]nc(C)c3c2)C(C#N)=C(c2ccc(Cl)cc2)N1` the remaining binding was 100% (cell-free assay, competition with immobilised ligand; 1 µM).
With `C[C@H]1CCN(c2nccc(-c3cnn4ncccc34)n2)C1` the remaining binding was 100% (binding; 1 µM).
`CCOC(=O)c1cc2cc(-c3cc(C(=O)NCc4ccc(C(=O)O)cc4)nn3C)ccc2[nH]1` gave a remaining binding of 97% (cell-free assay, competition with immobilised ligand; 0.1 µM).
`F[C@@H]1CCN(c2nccc(-c3cnn4ncccc34)n2)C1` gave a remaining binding of 100% (binding; 1 µM).
The remaining binding of `CCN1CCN(Cc2ccc(C(=O)Nc3ccc(C)c(Oc4ccc5c(c4)CC(=O)N5)c3)cc2C(F)(F)F)CC1` is reported as 63% (binding, competition with immobilised ligand; 1 µM).
With `CN(C)c1ncc(F)c(-c2cnn3ncccc23)n1` the remaining binding was 100% (binding; 1 µM).
For `Cc1cc(NC(=O)c2cccc(S(F)(F)(F)(F)F)c2)cc(-n2ccn3nc(-c4cccnc4)cc23)c1`, the remaining binding was 100% (cell-free assay, competition with immobilised ligand; 1 µM).
`N[C@@H]1CCN(c2nccc(-c3cnn4ncccc34)n2)C1` has a remaining binding of 100% (binding; 1 µM).
`c1cncc(-c2cccc(Nc3nccc(NC4CCCCC4)n3)c2)c1` gave a remaining binding of 71% (binding, competition with immobilised ligand; 10 µM).
